Measurements as given in ChEMBL document CHEMBL1125917, “Synthesis of halogen-substituted 1,5-benzothiazepine derivatives and their vasodilating and hypotensive activities” (1991).

Columns and labels:
Canis familiaris [1] = test: Antihypertensive activity by the increase in the vertebral blood flow in anesthetized dogs expressed as duration of half of the maximum change in blood flow.; assay type: functional, Canis lupus familiaris
Outline: (§1)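 Anesthetized dogs; compounds given intraarterially. Vertebral blood flow recorded, and a dose-response curve built from peak responses. Potency given as ratio to diltiazem, calculated from the dose-response curves. Half duration is the time, in minutes, that blood flow stays at one-half of the maximum change.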

Canis familiaris [2] = species: Canis familiaris; test: Antihypertensive activity expressed as the ratio of the potency evaluated by increased vertebral blood flow (VBF) to that of diltiazem.; assay type: functional, Canis lupus familiaris; outline: as §1
Cavia porcellus [3] = species: Cavia porcellus; test: (§2) Increase in the coronary blood flow (CBF) was determined in isolated guinea pig heart at a dose of 100 ug/heart; assay type: functional, Artery
Outline: (§3)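 Hartley guinea pig hearts perfused by the Langendorff method with modified Locke-Ringer solution containing defibrinated rabbit blood, at 40 cm H2O and 29 ± 1 °C. Compounds in saline injected into the aortic cannula at 3, 10, 30 or 100 μg/heart. Coronary flow measured by drop counter; graded by the lowest dose giving an increase of at least 0.5 mL/min.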

Cavia porcellus [4] = species: Cavia porcellus; test: Increase in the coronary blood flow (CBF) was determined in isolated guinea pig heart at a dose of 30 ug/heart; assay type: functional, Artery; outline: as §3
Cavia porcellus [5] = species: Cavia porcellus; test: as §2; assay type: functional; outline: as §3
Rattus norvegicus [6] = test: Hypotensive activity in SHR (spontaneously hypertensive rats) expressed as change in blood pressure(mmHg) after 1 hr dosing at a concentration of 30 mg/kg; assay type: functional
Outline: (§4)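 Male spontaneously hypertensive rats, fasted 20 h. Compounds dissolved in deionized water and given orally (30 mg/kg; some at 100 mg/kg). Blood pressure measured by tail-cuff in conscious animals. Change (mmHg) taken from the predosing value at 1 and 4 h, or 1 and 5 h, after dosing. N = 3-6.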

Rattus norvegicus [7] = test: Hypotensive activity in SHR (spontaneously hypertensive rats) expressed as change in blood pressure(mmHg) after 4 hr dosing at a concentration of 30 mg/kg; assay type: functional; outline: as §4
Rattus norvegicus [8] = test: Change in blood pressure in spontaneously hypertensive rats 1 hr following 30 mg/kg p.o.; assay type: functional; settings: route oral; outline: as §4
Rattus norvegicus [9] = test: Hypotensive activity in SHR (spontaneously hypertensive rats) expressed as change in blood pressure(mmHg) after 5 hr dosing at a concentration of 30 mg/kg; assay type: functional; outline: as §4
Rattus norvegicus [10] = test: Hypotensive activity in SHR (spontaneously hypertensive rats) expressed as change in blood pressure(mmHg) after 4 hr dosing at a concentration of 100 mg/kg; assay type: functional; outline: as §4

Compound | Half duration (Canis familiaris [1]) [min] | Potency ratio (Canis familiaris [2]) | Increase in CBF (Cavia porcellus [4]) [mL/min] | Increase in CBF (Cavia porcellus [5]) [mL/min] | Change in blood pressure (Rattus norvegicus [8]) [delta mmHg] | other results
CSc1ccc(C2Sc3cc(Cl)ccc3N(CCN(C)C)C(=O)C2O)cc1 (stereo unspecified) | 35 | 0.09 | – | – | – | Increase in CBF (Cavia porcellus [3]): >0.5 mL/min
CCOC(=O)OC1C(=O)N(CCN(C)C)c2ccc(Cl)cc2SC1c1ccc(OC)cc1 (stereo unspecified) | 44 | 0.29 | – | – | – | Increase in CBF (Cavia porcellus [3]): >0.5 mL/min
CCCCNC(=O)OC1C(=O)N(CCN(C)C)c2ccc(Cl)cc2SC1c1ccc(OC)cc1 (stereo unspecified) | 76 | 0.31 | >0.5 | – | – | –
COc1ccc(C2Sc3cc(F)ccc3N(CCN(C)C)C(=O)C2OC(=O)c2ccc([N+](=O)[O-])cc2)cc1 (stereo unspecified) | 48 | 0.35 | >0.5 | – | – | –
CCCN(C)CCN1C(=O)C(OC(C)=O)C(c2ccc(OC)cc2)Sc2cc(Cl)ccc21 (stereo unspecified) | 47 | 0.5 | – | >0.5 | – | Change in blood pressure (Rattus norvegicus [6]): -16 delta mmHg; Change in blood pressure (Rattus norvegicus [7]): -9 delta mmHg
C=CCN(C)CCN1C(=O)C(OC(C)=O)C(c2ccc(OC)cc2)Sc2cc(Cl)ccc21 (stereo unspecified) | 37 | 1 | – | >0.5 | -29 | Change in blood pressure (Rattus norvegicus [9]): -17 delta mmHg
CSc1ccc(C2Sc3cc(Cl)ccc3N(CCN(C)C)C(=O)C2OC(C)=O)cc1 (stereo unspecified) | 37 | 0.21 | – | – | – | Increase in CBF (Cavia porcellus [3]): >0.5 mL/min
CCCCNC(=O)OC1C(=O)N(CCN(C)C)c2ccc(F)cc2SC1c1ccc(OC)cc1 (stereo unspecified) | 58 | 0.16 | >0.5 | – | – | –
COc1ccc(C2Sc3cc(Cl)c(Cl)cc3N(CCN(C)C)C(=O)C2OC(C)=O)cc1.Cl (stereo unspecified) | 53 | 0.51 | >0.5 | – | – | –
COc1ccc(C2Sc3c(Cl)cccc3N(CCN(C)C)C(=O)C2O)cc1.Cl (stereo unspecified) | 52 | 0.91 | >0.5 | – | – | –
COc1ccc(C2Sc3c(ccc(Cl)c3Cl)N(CCN(C)C)C(=O)C2O)cc1.Cl (stereo unspecified) | 80 | 0.62 | >0.5 | – | – | –
COc1ccc(C2Sc3cccc(Cl)c3N(CCN(C)C)C(=O)C2O)cc1.Cl (stereo unspecified) | 33 | 0.2 | – | – | -31.7 | Increase in CBF (Cavia porcellus [3]): >0.5 mL/min; Change in blood pressure (Rattus norvegicus [7]): -26 delta mmHg
COc1ccc(C2Sc3cc(Cl)ccc3N(CCN(C)C)C(=O)C2OC)cc1 (single isomer, unassigned; (+)) | 47 | 0.58 | – | – | -76.8 | Change in blood pressure (Rattus norvegicus [9]): -56.5 delta mmHg
COc1ccc(C2Sc3cc(Cl)ccc3N(CCN(C)C)C(=O)C2OC=O)cc1 (single isomer, unassigned; (+)) | 44 | 0.73 | – | >0.5 | -60 | Change in blood pressure (Rattus norvegicus [10]): -72.7 delta mmHg
COc1ccc(C2Sc3cc(Cl)ccc3N(CCN(C)C)C(=O)C2O)cc1 (single isomer, unassigned; (+)) | 46 | 0.94 | – | >0.5 | – | Change in blood pressure (Rattus norvegicus [8]; 30 mg/kg): -13.3 delta mmHg; Change in blood pressure (Rattus norvegicus [7]; 30 mg/kg): -51.7 delta mmHg
COc1ccc(C2Sc3cc(Cl)ccc3N(CCN(C)C)C(=O)C2OCc2ccc([N+](=O)[O-])cc2)cc1 (single isomer, unassigned; (+)) | – | 0.58 | – | >0.5 | -11.5 | Change in blood pressure (Rattus norvegicus [9]): -8.8 delta mmHg
CCN(C)CCN1C(=O)C(OC(C)=O)C(c2ccc(OC)cc2)Sc2cc(Cl)ccc21 (single isomer, unassigned; (+)) | 46 | 0.9 | – | >0.5 | -55.5 | Change in blood pressure (Rattus norvegicus [9]): -22.3 delta mmHg
CCC(=O)OC1C(=O)N(CCN(C)C)c2ccc(Cl)cc2SC1c1ccc(OC)cc1 (single isomer, unassigned; (+)) | 64 | 1.45 | >0.5 | – | -67.7 | Change in blood pressure (Rattus norvegicus [10]): -60.7 delta mmHg
COc1ccc(C2Sc3cc(Cl)ccc3N(CCN(C)C)C(=O)C2O)cc1 (single isomer, unassigned; (-)) | 23 | 0.02 | – | <0.5 | – | Change in blood pressure (Rattus norvegicus [8]; 30 mg/kg): 1 delta mmHg; Change in blood pressure (Rattus norvegicus [7]; 30 mg/kg): -20 delta mmHg
COc1ccc(C2Sc3cc(Cl)ccc3N(CCN(C)C)C(=O)C2OC(C)=O)cc1.Cl (single isomer, unassigned; (-)) | 36 | 0.06 | – | <0.5 | – | Change in blood pressure (Rattus norvegicus [8]; 30 mg/kg): -6 delta mmHg; Change in blood pressure (Rattus norvegicus [7]; 30 mg/kg): -22.7 delta mmHg
COc1ccc(C2Sc3cc(Cl)ccc3N(CCN(C)C)C(=O)C2OC(C)=O)cc1.Cl (stereo in doubt; 2b) | 69 | 1.15 | >0.5 | – | – | –
COc1ccc(C2Sc3c(Cl)cccc3N(CCN(C)C)C(=O)C2OC(C)=O)cc1.Cl (stereo in doubt; 2cc) | 72 | 0.75 | >0.5 | – | – | –
COc1ccc(C2Sc3c(Cl)cccc3N(CCN(C)C)C(=O)C2O)cc1 (stereo in doubt; (+)-16m) | 46 | 1.25 | >0.5 | – | -46.7 | Change in blood pressure (Rattus norvegicus [7]): -30 delta mmHg
COc1ccc([C@@H]2Sc3ccccc3N(CCN(C)C)C(=O)[C@@H]2OC(C)=O)cc1 [DILTIAZEM] | 53 | 1 | >0.5 | – | -34 | Change in blood pressure (Rattus norvegicus [7]): -15 delta mmHg
